Rows were chosen to be rich in hits. Some 1.5% of all compounds tested hit in one or more screens of this group.
APJ antagonist = antagonists of human apelin receptor APJ, primary screen, CHO-K1 cells, beta-arrestin complementation, luminescence | AID 2521, 2010 | actives 0.32% (n = 330,000) | inhibition, % at 20 µM;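 active means inhibition above about 40% at 20 µM, limit read from the data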;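 further: cells challenged with 10 nM apelin-13 agonist together with compound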
CXCR6 block = CXCR6 receptor inhibitors, primary screen, cell-based, beta-arrestin, luminescence, CHO-K1 PathHunter, 1536-well | actives 0.36% (n = 360,000) | inhibition, % at 20 µM | C-X-C chemokine receptor type 6 (Homo sapiens), O00574; in the data active means inhibition above about 34%, passing the limit was not always enough;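 further: antagonist mode with CXCL16 agonist at 10 nM final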
Target sequence (O00574 whole entry, looked up): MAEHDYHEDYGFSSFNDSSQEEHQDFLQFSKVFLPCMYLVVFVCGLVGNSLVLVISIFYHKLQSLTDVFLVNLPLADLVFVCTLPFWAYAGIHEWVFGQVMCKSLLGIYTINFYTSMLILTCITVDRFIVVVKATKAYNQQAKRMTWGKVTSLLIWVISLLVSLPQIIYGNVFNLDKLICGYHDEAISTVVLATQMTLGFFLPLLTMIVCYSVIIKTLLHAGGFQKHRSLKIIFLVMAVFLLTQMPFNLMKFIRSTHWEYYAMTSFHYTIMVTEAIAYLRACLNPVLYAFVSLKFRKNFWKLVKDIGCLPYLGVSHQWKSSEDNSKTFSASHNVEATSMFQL
EBI2 antag = EBI2 receptor antagonists, beta-arrestin recruitment, primary screen, cell-based, luminescence, 7a,25-OHC stimulation, uHTS | G-protein coupled receptor 183 (Homo sapiens), P32249 | 7a,25-OHC stimulated | inhibition, % at 5 µM | actives 0.81% (n = 360,000); in the data active means inhibition above about 38%;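 further: enzyme fragment complementation signal reports receptor beta-arrestin coupling in cells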
CCR6 antagonist = CCR6 receptor antagonists, primary screen, cell-based, CHO-K1, luminescence, beta-arrestin, uHTS | CHO-K1 CCR6 PathHunter beta-arrestin, CCL20-stimulated | actives 0.49% (n = 340,000) | inhibition, % at 20 µM;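 active means compounds whose inhibition of the agonist-driven luminescence signal at 20 µM reaches about 50%, limit read from the data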;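 further: cells stimulated with CCL20 at 14 nM final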
APJ agonist = agonists of human apelin receptor APJ, primary screen, CHO-K1 cells, PathHunter beta-arrestin, luminescence; P35414; AID 2520, 2010; actives 0.11% (n = 330,000); 0% DMSO wells, 100% apelin; activation, % at 20 µM;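 active means activation more than six SD over the plate average, tested at 20 µM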
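Assay system: CHO-K1 APJ beta-arrestin complementation cell line / Compound: single test compound dose, 20 µM final, 1% DMSO / Times: overnight seeding, 90 min compound at 25 °C, 1 h detection / Technique: beta-gal luminescence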
APJ ag confirm = agonists of human apelin receptor APJ, confirmation, cell-based, single concentration, CHO-K1, beta-arrestin, luminescence. shares compounds with APJ agonist. CHO-K1 APJ PathHunter beta-arrestin. activation, % at 20 µM. actives 10% (n = 310);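 active means activation above 40%, taking the highest of four retests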
Each line names hits and unclear results; the compound was inactive in the other large screens (follow-up assays come after a bar, where shown).

Cc1ccc2c(=O)c(CN3CCCCCC3)c(C)[nH]c2c1C	APJ agonist 25 | APJ ag confirm inactive
Cc1nc([N+](=O)[O-])c(Br)n1CC(=O)c1ccc(Cl)cc1	none
Cc1[nH]c2ccccc2c1/C=N/Nc1ccccc1[N+](=O)[O-]	APJ antagonist 43.1
COc1ccc(C(OCC(O)CNCCc2ccc(S(N)(=O)=O)cc2)c2ccc(OC)cc2)cc1 (stereo not drawn)	none
O=[N+]([O-])c1cc([N+](=O)[O-])c2nonc2c1Nc1ccc(O)cc1	CCR6 antagonist 51
CSC(=S)N/N=C(\C)c1ccccc1	APJ antagonist 47, CCR6 antagonist 57
Cc1cccc(-n2nc([N+](=O)[O-])c(=NC3CCN(Cc4ccccc4)CC3)n2O)c1	APJ agonist 16.1
COc1ccc2nc(NC(=O)C34CC5CC(CC(NC(C)=O)(C5)C3)C4)sc2c1	none
CC(=O)Nc1ccc(C=NNc2ccc([N+](=O)[O-])cc2S(=O)(=O)Nc2ccccc2C(=O)O)cc1	none
CN1CCc2c(sc(/N=C/c3c[nH]c4ccccc34)c2C#N)C1	APJ agonist 38 | APJ ag confirm inactive
c1ccc(-c2nc3nonc3nc2-c2ccccc2)cc1	none
COc1cc(/C=C(/C#N)c2nc3ccccc3[nH]2)ccc1OCC(=O)Nc1ccccc1C(C)C	APJ agonist 29 | APJ ag confirm inactive
CC(C)CC(N)c1csc(NC(=O)Nc2ccccc2-c2ccccc2)n1 (stereo not drawn)	none (no result: APJ antagonist, CCR6 antagonist, APJ agonist)
COc1ccc(-c2cc(-c3nc4ccccn4c3NCc3ccccc3)ccc2OC)cc1	APJ agonist 23 | APJ ag confirm inactive
Cc1cccc(/C(N)=N/OC(=O)c2cccc3ccccc23)c1	APJ agonist 36 (no result: CCR6 antagonist) | APJ ag confirm inactive
Cc1ccc(C(=O)NNC(=O)CCCN2C(=O)/C(=C/c3ccccc3Cl)SC2=S)cc1	EBI2 antag 66
CCOc1cc(CNCCc2ccccc2)ccc1OCC(=O)NC(C)(C)C	none
CCN(CC(=O)Nc1ccc(NC(C)=O)cc1)C(=O)c1oc2c(ccc3ccccc32)c1C	APJ agonist 22 | APJ ag confirm inactive
COc1cc([N+](=O)[O-])cc(/C=N/NC(=O)C(C)Nc2ccccc2C)c1O (stereo not drawn)	EBI2 antag 68.9
CC1=NOC(=O)/C1=C\c1ccc(-c2cccc(Cl)c2)o1	CXCR6 block 96, APJ agonist 15 (no result: CCR6 antagonist) | APJ ag confirm inactive
CCCCNC(=S)N/N=C1\C(=O)c2cccc3cccc1c23	none
CC(C)CCNC(=O)c1ccccc1NC(=O)C1=CSCCO1	none
COCCCn1cc(C(=O)c2cc(OC)ccc2OCC(=O)Nc2cc(C)on2)cc(C#N)c1=O	none
Cc1cccc(N2CCN(S(=O)(=O)c3ccc4c(c3)NC(=O)C(C)S4)CC2)c1C (stereo not drawn)	none
CCNc1nc(NCC)nc(C(=O)NN)n1	none
CC1=C(C(=O)OCC2CCCO2)C(c2ccc(Cl)c(Cl)c2)NC(=O)N1 (stereo not drawn)	none
CCn1c(C)nc2cc(-c3nnc(-c4c(-c5ccccc5)noc4C)o3)ccc21	APJ agonist 17 | APJ ag confirm inactive
C=CCn1c(SCC(=O)N2CCN(c3ccccc3)CC2)nc2c([nH]c3ccccc32)c1=O	APJ agonist 65 | APJ ag confirm inactive
Cc1[nH]c2ccc(-c3nnc(SCC(=O)c4ccc(F)cc4)o3)cc2c1C	none
CN(C)c1ccc(/C=C/c2cccc[n+]2[O-])cc1	none
CCOc1ccc(CCN2C(=O)C3C4CCC(O4)C3C2=O)cc1OCC (stereo not drawn)	none
CCN(CC)S(=O)(=O)c1ccc(OCC(=O)NC(=O)Cc2ccccc2)c([N+](=O)[O-])c1	APJ agonist 12 | APJ ag confirm inactive
COc1ccc(CCNC(=O)COC(=O)c2cccs2)cc1	none
COC1(C)CC2C(CC1OC(=O)c1cc([N+](=O)[O-])cc([N+](=O)[O-])c1)C2(C)C (stereo not drawn)	APJ agonist 13 | APJ ag confirm inactive
Cc1ccc(O)c(N=Cc2cc(Cc3ccccc3)cc([N+](=O)[O-])c2O)c1	none
COc1ccc(-c2nn(-c3ccccc3)cc2/C=N/N2C(=O)CSC2=S)cc1	APJ agonist 18 | APJ ag confirm inactive
